Measurements as given in ChEMBL document CHEMBL4376891, “Benzenesulfonamide Derivatives as Calcium/Calmodulin-Dependent Protein Kinase Inhibitors and Antiviral Agents against Dengue and Zika Virus Infections” (J Med Chem, 2020).
The source made the active and inactive calls. The rule behind the calls is not given here.

How the values were obtained:
dengue virus type 2 [1] = test: Antiviral activity against DENV-2 NGC-N infected in Stat1-/- mouse assessed as time delay in mouse mortality at 2 mg/kg/day, po dosed immediately following viral infection followed by daily dosing for 6 days (reference value: 9 days); format: functional
dengue virus type 2 [2] = test: Antiviral activity against DENV-2 NGC-N infected in Stat1-/- mouse assessed as overall mouse survival at 8 mg/kg, po dosed immediately following viral infection followed by daily dosing for 6 days (reference value: 0%); format: functional; details: 144 h
dengue virus type 2 [3] = test: Antiviral activity against DENV-2 NGC-N infected in Stat1-/- mouse assessed as overall mouse survival at 4 mg/kg, po dosed immediately following viral infection followed by daily dosing for 6 days (reference value: 0%); format: functional; details: 144 h
dengue virus type 2 [4] = test: Antiviral activity against eGFP-fused Dengue virus 2 infected in human BE(2)-C cells assessed as viral infection level by measuring intensity of eGFP emission from infected cells at 1.56 uM incubated for 24 hrs relative to control; format: functional
In short: (§1)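 BE(2)C cells, in RPMI 1640 with 10% FBS, were infected with DENV-2-eGFP reporter virus (MOI 1) for 24 h with or without compound, using DMSO as solvent control. Cells were fixed in 4% paraformaldehyde and stained with Hoechst, then imaged by high-content analysis. eGFP intensity per cell number is given as % of solvent control. Values are means of 3 experiments.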

dengue virus type 2 [5] = test: Antiviral activity against eGFP-fused Dengue virus 2 infected in human BE(2)-C cells assessed as viral infection level by measuring intensity of eGFP emission from infected cells at 3.13 uM incubated for 24 hrs relative to control; format: functional; in short: as §1
BE(2)-C = test: Cytotoxicity against human BE(2)-C cells assessed as reduction in cell proliferation up to 12.5 uM incubated overnight by XTT assay relative to control; format: cell-based
In short: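 BE(2)C cells (RPMI 1640, 10% FBS) exposed overnight to compound at concentrations up to 12.5 μM; XTT (proliferation) or LDH release (cytotoxicity) read by absorbance at 490 nm. Values normalized to solvent control (%), mean ± SD of 3 independent experiments.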

dengue virus type 2 [6] = test: Antiviral activity against Dengue virus 2 infected in human BE(2)-C cells assessed as NS3 protein expression at 0.39 uM incubated for 48 hrs by Western blot analysis (reference value: 100%); format: functional
In short: (§2)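 BE(2)C neuroblastoma cells in RPMI 1640 with 10% FBS were infected with DENV-2 PL046 at MOI 0.1 for 48 h, without or with compound at increasing concentrations. NS3 was immunoblotted with actin as loading control. The NS3:actin densitometry ratio was expressed as % of the DMSO control. Mean ± SD of 3 independent experiments.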

dengue virus type 2 [7] = test: Antiviral activity against Dengue virus 2 infected in human BE(2)-C cells assessed as NS3 protein expression at 3.125 uM incubated for 48 hrs by Western blot analysis (reference value: 100%); format: functional; in short: as §2
dengue virus type 2 [8] = test: Antiviral activity against Dengue virus 2 infected in human BE(2)-C cells assessed as NS3 protein expression at 6.25 uM incubated for 48 hrs by Western blot analysis (reference value: 100%); format: functional; in short: as §2
Zika virus [9] = test: Antiviral activity against Zika virus infected in human HMC3 cells assessed as reduction in NS3 protein expression at 1.56 to 12.5 uM incubated for 24 hrs by immunofluorescence microscopy; format: functional, organism-based
dengue virus type 2 [10] = test: Antiviral activity against Dengue virus 2 infected in human HMC3 cells assessed as reduction in viral progeny production at 1.56 to 12.5 uM incubated for 48 hrs by Virus titer assay; format: functional, organism-based
In short: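 Human microglial HMC3 cells in MEM with 10% FBS were infected with DENV-2 PL046 at MOI 0.1 for 48 h in the presence of noncytotoxic compound concentrations. Progeny virus was titrated by plaque assay on BHK-21 cells, expressed as log PFU/mL.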

Sindbis virus = test: Antiviral activity of eGFP-fused Sindbis virus infected in human HMC3 cells at 0.781 to 12.5 uM incubated for 24 hrs by immunofluorescence microscopy; format: functional, organism-based
Zika virus [11] = test: Antiviral activity against Zika virus infected in human BE(2)-C cells assessed as NS3 protein expression at 6.25 uM incubated for 48 hrs by Western blot analysis (reference value: 100%); format: functional
In short: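 BE(2)C cells were infected with ZIKV PRVABC59 at MOI 0.1 for 48 h, with or without compound at increasing concentrations. Viral protein was immunoblotted with actin as loading control. The band-density ratio was given as % of the solvent control. Mean ± SD, 3 independent experiments.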

Zika virus [12] = test: Antiviral activity against Zika virus infected in human BE(2)-C cells assessed as reduction inNS3 protein expression at 3.125 to 6.25 uM treated during 0 to 3 hrs post infection by Western blot analysis; format: functional, organism-based
In short: (§3)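 Time-of-addition design: BE(2)C cells were infected with DENV-2 or ZIKV at MOI 1. Compound at 3.125 or 6.25 μM was present either during adsorption (0–3 hpi) or afterward (3–24 hpi). Viral protein was immunoblotted against actin, with the ratio as % of the solvent control.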

dengue virus type 2 [13] = test: Antiviral activity against Dengue virus 2 infected in human BE(2)-C cells assessed as reduction in NS3 protein expression at 3.125 to 6.25 uM treated during 3 to 24 hrs post infection by Western blot analysis; format: functional, organism-based; in short: as §3
dengue virus type 2 [14] = test: Antiviral activity against Dengue virus 2 infected in human BE(2)-C cells transfected with shLacZ assessed as NS3 protein expression at 6.25 uM incubated for 48 hrs by Western blot analysis (reference value: 100%); format: functional
dengue virus type 2 [15] = test: Antiviral activity against Dengue virus 2 infected in human BE(2)-C cells assessed as suppression of viral-induced CaMKIIalpha activation at 3.125 uM incubated for 4 hrs by confocal microscopy; format: functional, organism-based
dengue virus type 2 [16] = test: Antiviral activity against DENV-2 NGC-N infected in Stat1-/- mouse assessed as improvement in mouse survival by measuring median survival time at 4 to 8 mg/kg, po dosed 8 hrs after infection and ending at day 6 after infection (8 hrs delay) (reference value: 8 days); format: functional
dengue virus type 2 [17] = test: Antiviral activity against DENV-2 NGC-N infected in Stat1-/- mouse assessed as reduction in viral load at 4 to 8mg/kg/day, po dosed immediately following viral infection followed by daily dosing for 3 day; format: functional, organism-based
In short: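 Stat1-/- mice infected with DENV-2 NGC-N (1x10⁵ PFU iv) or ZIKV PRVABC59 (5x10⁴ PFU sc, footpad), with oral dosing or PBS starting immediately. Serum was taken from the submandibular vein on day 3 post-infection. Viremia was measured by plaque assay and reported as individual values and mean; n = 5.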

Zika virus [18] = test: Antiviral activity against Zika virus infected in Stat1-/- mouse assessed as delay in virus-induced mouse mortality at 4 mg/kg/day, po dosed immediately following viral infection followed by daily dosing for 6 days (reference value: 13 days); format: functional, organism-based
Zika virus [19] = test: Antiviral activity against Zika virus infected in human BE(2)-C cells transfected with shLacZ assessed as NS3 protein expression at 6.25 uM incubated for 48 hrs by Western blot analysis (reference value: 100%); format: functional
Zika virus [20] = test: Antiviral activity against Zika virus infected in human BE(2)-C cells transfected with shCaMKIIalpha assessed as NS3 protein expression at 6.25 uM incubated for 48 hrs by Western blot analysis (reference value: 100%); format: functional

SMILES: COc1ccc(S(=O)(=O)N(CCCC(=O)C2CCCCCC2)c2ccccc2)cc1
- Time (dengue virus type 2 [1]): 15 days
- survival at 8 mg/kg (dengue virus type 2 [2]): 60%
- survival at 4 mg/kg (dengue virus type 2 [3]): 60%
- Activity (dengue virus type 2 [4]): 31.8%
- Activity (dengue virus type 2 [5]): 9.6%
- Activity (BE(2)-C): Non-Toxic
- Activity (dengue virus type 2 [6]): 90.8%
- Activity (dengue virus type 2 [7]): 54.5%
- Activity (dengue virus type 2 [8]): 23.1%
- Activity (Zika virus [9]): Active
- Activity (dengue virus type 2 [10]): Active
- Activity (Sindbis virus): Active
- Activity (Zika virus [11]): 4.1%
- Activity (Zika virus [12]): Dose-dependent effect
- Activity (dengue virus type 2 [13]): inactive
- Activity (dengue virus type 2 [14]): 34.6%
- Activity (dengue virus type 2 [15]): Active
- MST (dengue virus type 2 [16]): 10 days
- Activity (dengue virus type 2 [17]): Active
- Activity (Zika virus [18]): inactive
- Activity (Zika virus [19]): 25.9%
- Activity (Zika virus [20]): 89.1%
